Assays:
[1] = biological target: T1, Steroid 17-alpha-hydroxylase/17,20 lyase (Homo sapiens, UniProt P05093); assay: Inhibition of human testicular 17-alpha-hydroxylase
T1 sequence (P05093 whole entry): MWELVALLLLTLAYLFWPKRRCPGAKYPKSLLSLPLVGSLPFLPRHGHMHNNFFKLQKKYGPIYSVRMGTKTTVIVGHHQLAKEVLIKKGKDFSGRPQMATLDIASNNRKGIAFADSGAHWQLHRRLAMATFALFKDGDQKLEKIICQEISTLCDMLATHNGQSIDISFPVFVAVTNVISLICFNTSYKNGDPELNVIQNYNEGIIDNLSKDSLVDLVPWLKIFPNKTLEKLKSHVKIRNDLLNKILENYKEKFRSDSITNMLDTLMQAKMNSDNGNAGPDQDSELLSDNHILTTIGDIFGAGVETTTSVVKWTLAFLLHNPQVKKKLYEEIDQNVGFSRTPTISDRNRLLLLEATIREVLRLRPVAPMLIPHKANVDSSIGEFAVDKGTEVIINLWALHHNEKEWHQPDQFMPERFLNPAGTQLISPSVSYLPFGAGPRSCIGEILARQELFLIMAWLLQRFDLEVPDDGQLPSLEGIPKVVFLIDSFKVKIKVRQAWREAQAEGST
In short: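 Human testicular microsomes (ca. 90 μg protein; from orchidectomy patients, stored at –70 °C, diluted in 0.1 M phosphate buffer) incubated with [7-3H]pregnenolone (400 nM) plus NADPH-generating system in phosphate buffer pH 7.4 under oxygen, 5 min, 34 °C, at four to five inhibitor concentrations. Reverse-phase HPLC with radioactivity counting; activity = conversion to 17α-hydroxypregnenolone plus DHEA. IC50 by nonlinear regression; duplicates, repeated at least once.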

[2] = biological target: T1, Steroid 17-alpha-hydroxylase/17,20 lyase; assay: Inhibition of human testicular steroid 17-alpha-hydroxylase
In short: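 Human testicular microsomes (orchidectomy tissue from untreated prostatic cancer patients, ca. 90 μg protein) incubated with [7-³H]pregnenolone (400 nM) plus NADPH-generating system in pH 7.4 phosphate buffer under oxygen, 5 min, 34 °C, with four to five inhibitor concentrations. Reverse-phase HPLC with radioactivity counting; activity = conversion to 17α-hydroxypregnenolone plus DHEA. Duplicates, repeated at least once; IC50 by nonlinear regression.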

SMILES | IC50 [1] [µM] | IC50 [2] [nM]
CC(N=N)[C@H]1CC[C@H]2[C@@H]3CC=C4C[C@@H](O)CC[C@]4(C)[C@H]3CC[C@]12C (stereo partly drawn) | 9.98 | –
CC(N=O)C1CCC2C3CC=C4C[C@@H](O)CC[C@]4(C)C3CC[C@]12C (stereo partly drawn) [1-((3S,10R,13S)-3-Hydroxy-10,13-dimethyl-2,3,4,7,8,9,10,11,12,13,14,15,16,17-tetradecahydro-1H-cyclopenta[a]phenanthren-17-yl)-ethanone oxime] | – | 530
C[C@@H](CN=O)[C@H]1CC[C@H]2[C@@H]3CCC4=CC(=O)CC[C@]4(C)[C@H]3CC[C@]12C | 5.98 | –

Reference: BindingDB's records for doi:10.1021/jm960245f (University of Maryland, 1996)
